This note sets out measurements from ChEMBL document CHEMBL1136635, “Modification of the N-terminus of peptidomimetic protein tyrosine phosphatase 1B (PTP1B) inhibitors: identification of analogues with cellular activity” (Bioorg Med Chem Lett, 2003).

A word on the inhibition: it is the share of the control response that was lost under treatment. The pKi is −log10 of the Ki, conventionally taken in molar units.

pKi: −log10 of the molar value.

Assay [1] deals with T1, Tyrosine-protein phosphatase non-receptor type 1 (Homo sapiens) (UniProt P18031).
T1 sequence (whole entry): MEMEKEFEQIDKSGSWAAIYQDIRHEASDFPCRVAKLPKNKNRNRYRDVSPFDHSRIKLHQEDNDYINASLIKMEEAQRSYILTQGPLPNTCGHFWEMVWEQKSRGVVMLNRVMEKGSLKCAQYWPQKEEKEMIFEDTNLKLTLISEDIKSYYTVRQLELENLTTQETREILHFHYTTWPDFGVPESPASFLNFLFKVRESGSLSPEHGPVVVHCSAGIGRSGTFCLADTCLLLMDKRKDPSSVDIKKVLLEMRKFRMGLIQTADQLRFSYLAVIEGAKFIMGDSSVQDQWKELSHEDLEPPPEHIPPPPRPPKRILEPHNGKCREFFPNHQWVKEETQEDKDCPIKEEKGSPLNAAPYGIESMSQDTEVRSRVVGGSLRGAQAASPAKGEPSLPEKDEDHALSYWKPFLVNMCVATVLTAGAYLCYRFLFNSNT
The experiment in a line: Inhibitory activity against human protein tyrosine phosphatase 1B (PTP1B) at a concentration of 1 uM. Put shortly:
(§1)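 Purified recombinant human enzyme constructs; PTP1B is a C-terminally truncated soluble form, tested alongside LAR and SHP-2. Activity is read as the initial rate of p-nitrophenyl phosphate (pNPP) hydrolysis and reported as percent inhibition. PTP1B is tested at 100, 10 and 1 µM, or 10 and 1 µM in the salicylate series; LAR and SHP-2 at 100 µM.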

Assay [2] addresses Receptor-type tyrosine-protein phosphatase F (Homo sapiens) (UniProt P10586). The experiment in a line: Inhibitory activity against phosphatase (LAR) at a concentration of 100 uM. The method, boiled down:
as §1

For assay [3], the target named is Tyrosine-protein phosphatase non-receptor type 11, SHP-2 (Homo sapiens) (UniProt Q06124). The experiment in a line: Inhibitory activity against phosphatase (SHP-2) at a concentration of 100 uM.
For assay [4], the target named is T1, Tyrosine-protein phosphatase non-receptor type 1 (Homo sapiens). The experiment in a line: Inhibitory activity against human protein tyrosine phosphatase 1B (PTP1B) at a concentration of 10 uM. The method, boiled down: as §1
Assay [5] shares this target. The experiment in a line: Inhibitory activity against human protein tyrosine phosphatase 1B (PTP1B) at a concentration of 100 uM. The method, boiled down: as §1
Assay [6] can be described thus: Uptake of 2-DOG (2-deoxyglucose) into L6 myocytes in the presence of half-maximal concentration of insulin at 100 uM. The format is functional, Rattus norvegicus. The method, boiled down: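 L6 myotubes are exposed to compound at 100 µM with 10 nM insulin, a dose eliciting about 50% of maximal uptake. The initial rate of 2-[3H]deoxyglucose uptake is measured, with L-[14C]glucose marking extracellular space, and normalized to recovered lysate protein. Net insulin-dependent transport with inhibitor is expressed as a percent of that without inhibitor.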

The target in assay [7] is T2, Tyrosine-protein phosphatase non-receptor type 1 (Homo sapiens, UniProt P18031).
T2 sequence (P18031 whole entry): T1 sequence (whole entry)
The experiment in a line: Inhibitory activity against human protein tyrosine phosphatase 1B (PTP1B). The method, boiled down: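 Ki against a C-terminally truncated, soluble recombinant human PTP1B. Initial rates of pNPP hydrolysis are measured, and the Ki is computed by the Cornish-Bowden direct linear method.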

The target in assay [8] is T3, Tyrosine-protein phosphatase non-receptor type 11 (Homo sapiens) (UniProt Q06124).
T3 sequence (whole entry): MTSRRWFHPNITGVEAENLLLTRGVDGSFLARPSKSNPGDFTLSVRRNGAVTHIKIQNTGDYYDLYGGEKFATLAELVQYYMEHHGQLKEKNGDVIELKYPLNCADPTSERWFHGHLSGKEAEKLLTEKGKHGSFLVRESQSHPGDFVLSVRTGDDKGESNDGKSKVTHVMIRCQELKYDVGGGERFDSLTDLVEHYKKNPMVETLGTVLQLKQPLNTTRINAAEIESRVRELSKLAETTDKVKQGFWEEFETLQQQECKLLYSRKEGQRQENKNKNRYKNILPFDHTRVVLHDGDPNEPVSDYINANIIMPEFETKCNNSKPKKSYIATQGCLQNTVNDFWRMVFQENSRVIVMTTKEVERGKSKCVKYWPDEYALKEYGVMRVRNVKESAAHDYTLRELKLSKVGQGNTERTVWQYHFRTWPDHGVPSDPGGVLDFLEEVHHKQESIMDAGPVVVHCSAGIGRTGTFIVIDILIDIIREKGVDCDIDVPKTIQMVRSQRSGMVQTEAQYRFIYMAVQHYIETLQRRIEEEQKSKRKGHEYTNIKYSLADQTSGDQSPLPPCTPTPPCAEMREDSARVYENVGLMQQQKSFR
The experiment in a line: Inhibition of recombinant human phosphatase (SHP-2) at a concentration of 100 uM. Put shortly: as §1

Assay [9] has as its target T3, Tyrosine-protein phosphatase non-receptor type 11 (Homo sapiens). The experiment in a line: Inhibitory activity against phosphatase ([…]) at a concentration of 100 uM. The method, boiled down: as §1

Receptor-type tyrosine-protein phosphatase F (Homo sapiens), sequence (P10586 whole entry): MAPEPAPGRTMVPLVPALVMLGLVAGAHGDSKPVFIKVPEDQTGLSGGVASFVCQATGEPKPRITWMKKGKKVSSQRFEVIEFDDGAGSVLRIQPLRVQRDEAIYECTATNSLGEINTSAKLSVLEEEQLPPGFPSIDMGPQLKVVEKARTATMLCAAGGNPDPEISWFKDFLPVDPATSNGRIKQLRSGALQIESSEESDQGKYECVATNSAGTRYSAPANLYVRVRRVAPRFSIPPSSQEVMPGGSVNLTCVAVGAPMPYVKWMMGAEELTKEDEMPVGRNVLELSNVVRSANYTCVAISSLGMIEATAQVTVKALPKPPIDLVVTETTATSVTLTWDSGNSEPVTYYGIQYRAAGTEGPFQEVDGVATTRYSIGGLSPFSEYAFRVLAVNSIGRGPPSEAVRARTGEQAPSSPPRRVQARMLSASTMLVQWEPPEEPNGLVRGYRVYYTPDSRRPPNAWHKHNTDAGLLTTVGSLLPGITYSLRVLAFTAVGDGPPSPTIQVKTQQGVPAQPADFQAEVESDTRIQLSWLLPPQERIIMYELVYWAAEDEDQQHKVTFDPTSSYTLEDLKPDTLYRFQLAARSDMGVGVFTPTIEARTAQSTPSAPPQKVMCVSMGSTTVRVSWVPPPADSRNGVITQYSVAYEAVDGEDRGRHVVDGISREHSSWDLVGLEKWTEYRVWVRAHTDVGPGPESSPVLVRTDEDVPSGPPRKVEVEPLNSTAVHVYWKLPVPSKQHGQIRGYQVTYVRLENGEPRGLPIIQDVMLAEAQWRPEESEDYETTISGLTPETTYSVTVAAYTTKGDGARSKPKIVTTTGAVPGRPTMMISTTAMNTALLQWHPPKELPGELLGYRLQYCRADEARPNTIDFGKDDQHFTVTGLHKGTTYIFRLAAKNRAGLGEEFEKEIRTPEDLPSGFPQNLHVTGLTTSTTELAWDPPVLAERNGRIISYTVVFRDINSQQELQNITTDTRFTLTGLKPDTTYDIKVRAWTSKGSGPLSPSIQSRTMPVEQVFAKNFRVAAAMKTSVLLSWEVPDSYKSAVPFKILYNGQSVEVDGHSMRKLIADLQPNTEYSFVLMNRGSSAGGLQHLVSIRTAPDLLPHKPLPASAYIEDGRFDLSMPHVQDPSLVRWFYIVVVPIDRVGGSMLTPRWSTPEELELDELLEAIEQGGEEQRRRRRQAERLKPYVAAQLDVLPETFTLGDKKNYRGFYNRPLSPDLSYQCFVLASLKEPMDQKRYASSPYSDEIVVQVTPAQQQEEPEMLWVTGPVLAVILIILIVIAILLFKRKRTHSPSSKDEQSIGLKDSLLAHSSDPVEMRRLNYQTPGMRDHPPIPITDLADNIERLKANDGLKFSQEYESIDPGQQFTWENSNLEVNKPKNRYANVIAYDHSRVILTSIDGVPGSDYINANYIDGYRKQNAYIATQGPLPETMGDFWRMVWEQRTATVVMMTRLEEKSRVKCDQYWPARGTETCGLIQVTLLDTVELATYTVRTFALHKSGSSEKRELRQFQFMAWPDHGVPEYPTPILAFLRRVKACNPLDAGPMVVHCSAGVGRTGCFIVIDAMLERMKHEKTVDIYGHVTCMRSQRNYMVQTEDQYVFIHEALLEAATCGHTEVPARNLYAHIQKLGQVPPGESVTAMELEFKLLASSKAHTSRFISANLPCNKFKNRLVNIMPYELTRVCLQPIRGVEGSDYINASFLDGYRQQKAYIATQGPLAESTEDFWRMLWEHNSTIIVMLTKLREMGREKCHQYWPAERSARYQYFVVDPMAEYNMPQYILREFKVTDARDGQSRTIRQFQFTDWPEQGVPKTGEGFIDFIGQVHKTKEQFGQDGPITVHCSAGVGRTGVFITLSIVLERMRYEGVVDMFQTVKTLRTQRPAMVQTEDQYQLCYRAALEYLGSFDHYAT

For the molecule `CCCCCNC(=O)[C@H](Cc1ccc(OC(C(=O)O)C(=O)O)cc1)NC(=O)[C@@H](NC(=O)OC(C)(C)C)C(C)C`, the inhibition is 3% in [1]; 0% in assay [2]; 0% in assay [3]; 18% in assay [4]; 72% in [5].

Turning to `CCCCCNC(=O)[C@H](Cc1ccc(OCC(=O)O)c(C(=O)O)c1)NC(=O)[C@H](Cc1ccccc1)NC(=O)Cc1ccc(C(F)(F)F)cc1`, the inhibition in assay [1] worked out at 39%; in assay [2], 0%; in assay [8], 28%; in [4] it was 85%. The “Control Uptake” value in assay [6] amounted to 130%. The same molecule showed a pKi in assay [7] of 6.23.

On to `CCCCCNC(=O)[C@H](Cc1ccc(OCC(=O)O)c(C(=O)O)c1)NC(=O)[C@H](Cc1ccccc1)NC(=O)Cn1nnnc1S`, for which the inhibition turned out to be 57% in [1], 0% in assay [2], 10% in assay [8] and 91% in assay [4]. In assay [6], the “Control Uptake” value was 89%. Besides, the pKi in assay [7] is 6.15.

For the molecule `CCCCCCCCCCCCCCCCCC(=O)N[C@@H](Cc1ccccc1)C(=O)N[C@@H](Cc1ccc(OCC(=O)O)c(C(=O)O)c1)C(=O)NCCCCC`, the inhibition in assay [1] was 1%; in assay [2], 0%; in assay [3], 54%; in assay [4], 3%.

As to `CCCCCNC(=O)[C@H](Cc1ccc(OCC(=O)O)c(C(=O)O)c1)NC(=O)[C@H](Cc1ccccc1)NC(=O)CCc1ccccc1`, the inhibition in assay [1] amounted to 22%; in [2], 0%; in assay [8], 12%; in assay [4], 74%. For the same molecule, the “Control Uptake” value in assay [6] was 136%. Also, the pKi in assay [7] was 5.85.

As to `CCCCCNC(=O)[C@H](Cc1ccc(OC(C(=O)O)C(=O)O)cc1)NC(=O)[C@H](Cc1ccccc1)NC(=O)OC(C)(C)C`, the inhibition in assay [1] was determined as 7%; in assay [2] it was 27%; in assay [9], 10%; in assay [4] it was 48%; in assay [5], 91%. The “Control Uptake” value in assay [6] was found to be 88%. In assay [7], this molecule had a pKi of 5.05.

As to `CCCCCNC(=O)[C@H](Cc1ccc(OCC(=O)O)c(C(=O)O)c1)NC(=O)[C@H](Cc1ccccc1)NC(=O)Cc1ccc(OC)cc1`, the inhibition was determined as 46% in assay [1], 5% in assay [2], 25% in [8] and 87% in assay [4]. Also, the “Control Uptake” value in [6] was 141%. In assay [7], this molecule showed a pKi of 6.17.

For `CCCCCNC(=O)[C@H](Cc1ccc(OCC(=O)O)c(C(=O)O)c1)NC(=O)[C@H](Cc1ccccc1)NC(=O)Oc1ccccc1`, the inhibition in assay [1] stood at 43%; in [2] it was 0%; in assay [8], 11%; in assay [4] it was 85%. For the same molecule, in assay [6], the “Control Uptake” value is 103%. The molecule also had a pKi in assay [7] of 6.06.

Consider `CCCCCNC(=O)[C@H](Cc1ccc(OC(C(=O)O)C(=O)O)cc1)NC(=O)[C@H](C)NC(=O)OC(C)(C)C`, for which the inhibition in [1] stood at 7%; in assay [2], 0%; in [8], 3%; in assay [4] it was 36%; in assay [5] it was 83%. Moreover, in assay [6], the “Control Uptake” value stood at 88%. Moreover, the pKi in [7] was 4.85.
